Reference: ChEMBL document CHEMBL3734652, “Pyrrolo[3,4-c]pyridine-1,3(2H)-diones: A Novel Antimycobacterial Class Targeting Mycobacterial Respiration” (J Med Chem, 2015)
Values after ≈ are worked out from the molar mass of the structure shown.

Columns and labels:
[1] = system: Mycobacterium tuberculosis; experiment: Antimicrobial activity against Mycobacterium tuberculosis H37RvMA under GAST/Fe medium assessed as growth inhibition after 14 days by alamar blue assay; format: functional; settings: 336 h
How it was run: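 Broth microdilution in GAST/Fe medium against fully virulent Mtb H37RvMa or its derived strains (cytochrome bd oxidase deletion ΔcydKO; qcrB Ala317Thr point mutant). Plates were incubated 14 days, growth was read by Alamar Blue, and MIC90 was taken as the potency value.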

[2] = Kinetic solubility in FaSSIF at pH 6.5 after 2 hours at 25 degC by shake flask method; format: physicochemical; settings: read-out: Kinetic_solubility
[3] = Metabolic stability in human liver microsomes assessed as residual compound at 0.1 uM after 30 mins by LC-MS/MS method in presence or absence of NADPH; format: ADME; settings: read-out: Stability
[4] = Metabolic stability in rat liver microsomes assessed as residual compound at 0.1 uM after 30 mins by LC-MS/MS method in presence or absence of NADPH; format: ADME; settings: read-out: Stability
[5] = Metabolic stability in mouse liver microsomes assessed as residual compound at 0.1 uM after 30 mins by LC-MS/MS method in presence or absence of NADPH; format: ADME; settings: read-out: Stability
[6] = system: Mycobacterium tuberculosis; experiment: Antimicrobial activity against clinical isolates of Mycobacterium tuberculosis SAWC 3385 Cas1/Delhi under 7H9 medium assessed as growth inhibition after 14 days by alamar blue assay; format: functional; settings: 336 h
[7] = system: Mycobacterium tuberculosis; experiment: Antimicrobial activity against clinical isolates of Mycobacterium tuberculosis SAWC 3933 LCC under 7H9 medium assessed as growth inhibition after 14 days by alamar blue assay; format: functional; settings: 336 h
[8] = system: Mycobacterium tuberculosis; experiment: Antimicrobial activity against clinical isolates of Mycobacterium tuberculosis SAWC 3906 Atyp-beijing under 7H9 medium assessed as growth inhibition after 14 days by alamar blue assay; format: functional; settings: 336 h
[9] = system: Mycobacterium tuberculosis; experiment: Antimicrobial activity against clinical isolates of Mycobacterium tuberculosis SAWC 2371 Haarlem under 7H9 medium assessed as growth inhibition after 14 days by alamar blue assay; format: functional; settings: 336 h
Vero = experiment: Cytotoxicity against African green monkey Vero cells assessed as cell viability by MTT assay; format: cell-based; settings: Chlorocebus sabaeus
How it was run: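 VERO kidney epithelial cells from African green monkey were exposed to compounds at concentrations up to 100 μM, and IC₅₀ was reported.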

Liver = experiment: Drug level in BALB/c mouse liver microsomes treated with 7-Amino-2-benzyl-4-methyl-6-(3-methyl-1,2,4-oxadiazol-5-yl)-1H-pyrrolo[3,4-c]pyridine-1,3(2H)-dione at 10 uM after 1 hr by LC-MS analysis; format: ADME
Plasma = experiment: Drug metabolism in C57/BL6 mouse plasma treated with 7-Amino-2-benzyl-4-methyl-6-(3-methyl-1,2,4-oxadiazol-5-yl)-1H-pyrrolo[3,4-c]pyridine-1,3(2H)-dione by LC-MS analysis; format: ADME, cell-free

| Structure (SMILES) | MIC90 [1] | solubility kinetic at 2 h [2] | further results |
| --- | --- | --- | --- |
| Cc1nc(C(=O)OC2CC2)c(N)c2c1C(=O)N(Cc1ccccc1)C2=O | 1.25 µM (≈ 0.439 µg/mL) | 202 µM (≈ 71 µg/mL) | remaining at 0.5 h, 0.1 µM [3]: 61%; remaining at 0.5 h, 0.1 µM [4]: 9.6%; remaining at 0.5 h, 0.1 µM [5]: 36% |
| Cc1noc(-c2nc(C)c3c(c2N)C(=O)N(Cc2ccccc2Cl)C3=O)n1 | 1.25 µM (≈ 0.48 µg/mL) | < 5 µM |  |
| Cc1noc(-c2nc(C)c3c(c2N)C(=O)N(Cc2ccc(-c4ccncc4)cc2)C3=O)n1 | 160 µM (≈ 68.2 µg/mL) | < 5 µM |  |
| Cc1noc(-c2nc(C)c3c(c2N)C(=O)N(Cc2ccc(Cl)cc2)C3=O)n1 | 0.62 µM (≈ 0.238 µg/mL) | < 5 µM |  |
| Cc1noc(-c2nc(C)c3c(c2N)C(=O)N(Cc2ccc(N(C)C)cc2)C3=O)n1 | 20 µM (≈ 7.85 µg/mL) | 7.4 µM (≈ 2.9 µg/mL) |  |
| Cc1noc(-c2nc(C)c3c(c2N)C(=O)N(Cc2ccccc2C(F)(F)F)C3=O)n1 | > 160 µM | < 5 µM |  |
| Cc1noc(-c2nc(C)c3c(c2N)C(=O)N(Cc2ccncc2)C3=O)n1 | 20 µM (≈ 7.01 µg/mL) | 26.4 µM (≈ 9.25 µg/mL) |  |
| COc1cccc(CN2C(=O)c3c(C)nc(-c4nc(C)no4)c(N)c3C2=O)c1 | < 0.156 µM | < 5 µM | MIC90 [6]: 0.075 µM (≈ 0.0285 µg/mL); MIC90 [7]: 0.15 µM (≈ 0.0569 µg/mL); MIC90 [8]: 0.075 µM (≈ 0.0285 µg/mL); MIC90 [9]: 0.3 µM (≈ 0.114 µg/mL) |
| Cc1noc(-c2nc(C)c3c(c2N)C(=O)N(C(C)c2ccccc2)C3=O)n1 (centres undefined) | 1.25 µM (≈ 0.454 µg/mL) | 10.9 µM (≈ 3.96 µg/mL) |  |
| Cc1nc(C#N)c(N)c2c1C(=O)N(Cc1ccccc1)C2=O | > 160 µM | < 5 µM | remaining at 0.5 h, 0.1 µM [3]: 98%; remaining at 0.5 h, 0.1 µM [4]: 100%; remaining at 0.5 h, 0.1 µM [5]: 99% |
| Cc1noc(-c2nc(C)c3c(c2N)C(=O)N(CC2CCOCC2)C3=O)n1 | 20 µM (≈ 7.15 µg/mL) | 5.7 µM (≈ 2.04 µg/mL) |  |
| Cc1noc(-c2nc(C)c3c(c2N)C(=O)N(Cc2ccccc2F)C3=O)n1 | 0.3 µM (≈ 0.11 µg/mL) | < 5 µM |  |
| Cc1noc(-c2nc(C)c3c(c2N)C(=O)N(Cc2ccc(Cl)cn2)C3=O)n1 | 2.5 µM (≈ 0.962 µg/mL) | < 5 µM |  |
| COC(=O)c1nc(C)c2c(c1N)C(O)N(Cc1ccccc1)C2=O (centres undefined) | 2.5 µM (≈ 0.818 µg/mL) | 200 µM (≈ 65.5 µg/mL) | IC50 (Vero): > 100 µM; remaining at 0.5 h, 0.1 µM [3]: 55%; remaining at 0.5 h, 0.1 µM [4]: 70%; remaining at 0.5 h, 0.1 µM [5]: 69% |
| CCOC(=O)c1nc(C)c2c(c1N)C(=O)N(Cc1ccccc1)C2O (centres undefined) | 0.144 µM (≈ 0.0492 µg/mL) | 41.5 µM (≈ 14.2 µg/mL) | IC50 (Vero): > 100 µM; remaining at 0.5 h, 0.1 µM [3]: 99%; remaining at 0.5 h, 0.1 µM [4]: 81%; remaining at 0.5 h, 0.1 µM [5]: 89% |
| Cc1noc(-c2nc(C)c3c(c2N)C(=O)N(Cc2ccc(C(F)(F)F)cc2)C3=O)n1 | 20 µM (≈ 8.35 µg/mL) | < 5 µM |  |
| Cc1nc(C(=O)N(C)C)c(N)c2c1C(=O)N(Cc1ccccc1)C2=O | > 160 µM | 172 µM (≈ 58.2 µg/mL) | IC50 (Vero): > 100 µM; remaining at 0.5 h, 0.1 µM [3]: 72%; remaining at 0.5 h, 0.1 µM [4]: 51%; remaining at 0.5 h, 0.1 µM [5]: 47% |
| Cc1nc(C(N)=O)c(N)c2c1C(=O)N(Cc1ccccc1)C2=O | > 160 µM | < 5 µM | Drug metabolism (Liver): metabolite_detected; Drug metabolism (Plasma): metabolite_detected |
| Cc1noc(-c2nc(C)c3c(c2N)C(=O)N(Cc2ccc(CO)cc2)C3=O)n1 | 0.62 µM (≈ 0.235 µg/mL) | < 5 µM |  |
| Cc1nc(C(=O)NC#N)c(N)c2c1C(=O)N(Cc1ccccc1)C2=O | > 160 µM | 185 µM (≈ 62 µg/mL) | Drug metabolism (Liver): metabolite_detected; Drug metabolism (Plasma): metabolite_detected; remaining at 0.5 h, 0.1 µM [3]: 99%; remaining at 0.5 h, 0.1 µM [4]: 92%; remaining at 0.5 h, 0.1 µM [5]: 95% |
| Cc1noc(-c2nc(C)c3c(c2N)C(=O)N(Cc2ccc(C(N)=O)cc2)C3=O)n1 | > 160 µM | < 5 µM |  |
| Cc1noc(-c2nc(C)c3c(c2N)C(=O)N(Cc2cccc(F)c2)C3=O)n1 | < 0.156 µM | < 5 µM |  |
| CO[C@H]1/C=C/O[C@@]2(C)Oc3c(C)c(O)c4c(O)c(c(/C=N/N5CCN(C)CC5)c(O)c4c3C2=O)NC(=O)/C(C)=C\C=C\[C@H](C)[C@H](O)[C@@H](C)[C@@H](O)[C@@H](C)[C@H](OC(C)=O)[C@@H]1C [RIFAMPIN] | 0.009 µM (≈ 0.00741 µg/mL) |  |  |
